Assay results: ChEMBL document CHEMBL2396552, “Novel inhibitors of a Grb2 SH3C domain interaction identified by a virtual screen” (Bioorg Med Chem, 2013)
Calls of active or inactive are those of the source.

Key:
[1] = target: T1, Growth factor receptor-bound protein 2 (Homo sapiens, UniProt P62993); experiment: Binding affinity to wild type human Grb2 SH3C domain at 50 to 100 uM by SPR assay
In short: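 Untagged Grb2 SH3C was amine-coupled to a CM5 chip at about 1500 RU. Compounds at 50 and 100 µM in HBS-N (10 mM Hepes pH 7.4, 150 mM NaCl) with 5% DMSO and 0.01% Tween 20 were injected for 120 s at 40 µL/min and 25 °C. Responses were double-referenced. Binders were defined by a response of at least 5 RU at 100 µM, derived from a KD cutoff of ≤1 mM.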
Target sequence in this assay (P62993 whole entry, looked up, the tested form may be a part): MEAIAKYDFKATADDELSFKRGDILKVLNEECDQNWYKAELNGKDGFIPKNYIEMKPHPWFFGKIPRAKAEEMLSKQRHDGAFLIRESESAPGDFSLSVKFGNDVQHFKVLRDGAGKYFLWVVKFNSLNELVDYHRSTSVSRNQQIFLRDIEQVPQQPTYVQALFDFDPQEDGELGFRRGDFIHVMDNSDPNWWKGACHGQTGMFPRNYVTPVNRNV

[2] = target: T1, Growth factor receptor-bound protein 2; experiment: Binding affinity to GST-tagged Grb2 SH3C domain (unknown origin) using biotinylated Gab2b peptide as substrate at 5 mM by SDS-PAGE analysis
In short: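 Purified GST–Grb2 SH3C (10 µg/sample) was pre-incubated with compound at 5 mM, in duplicate, for 2 h at 4 °C. Streptavidin beads carrying biotinylated Gab2b peptide were then added for 30 min. After PBS-T washes, bound protein was resolved by SDS-PAGE, Coomassie-stained and scored by densitometry relative to the no-inhibitor control (100%).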
Target sequence in this assay (P62993 whole entry, looked up, the tested form may be a part): as above

[3] = target: T1, Growth factor receptor-bound protein 2; experiment: Inhibition of GST-tagged Grb2 SH3C domain (unknown origin)-Gab2 interaction up to 20 mM incubated 2 hrs prior to biotinylated Gab2b peptide addition measured after 30 mins by SDS-PAGE analysis
In short: (§1)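 Concentration-response format of the bead pull-down. GST–Grb2 SH3C (10 µg) was pre-incubated 2 h at 4 °C with increasing compound concentrations in Tris pH 7.5 buffer containing 5% DMSO. Biotin-Gab2b peptide–streptavidin beads were added for 30 min. Bound protein was measured by SDS-PAGE/Coomassie densitometry, normalized to the no-inhibitor sample, and fitted to a sigmoidal inhibition model by nonlinear regression. Gels represent 4–6 repeats.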
Target sequence in this assay (P62993 whole entry, looked up, the tested form may be a part): as above

[4] = target: T1, Growth factor receptor-bound protein 2; experiment: Binding affinity to wild type human Grb2 SH3C domain at > 200 uM by SPR assay
Target sequence in this assay (P62993 whole entry, looked up, the tested form may be a part): as above

[5] = target: T1, Growth factor receptor-bound protein 2; experiment: Binding affinity to Grb2 SH3C domain (unknown origin) at 1 mM by isothermal titration calorimetry
In short: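 ITC at 25 °C used 20 µM purified Grb2 SH3C in the cell, in 50 mM Hepes pH 7.5, 50 mM NaCl, 0.5% DMSO. Compound at 1 mM in the same buffer was titrated in: one 4 µL injection followed by 18 injections of 15 µL.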
Target sequence in this assay (P62993 whole entry, looked up, the tested form may be a part): as above

[6] = target: T1, Growth factor receptor-bound protein 2; experiment: Competitive inhibition of GST-tagged Grb2 SH3C domain (unknown origin)-Gab2 interaction incubated 2 hrs prior to biotinylated Gab2b peptide addition measured after 30 mins by SDS-PAGE analysis; in short: as §1
Target sequence in this assay (P62993 whole entry, the tested form may be a part): as the sequence (P62993 whole entry, looked up, the tested form may be a part) above

Compound | Activity [2] | also measured
CC1(C)N=C(N)N=C(N)N1c1cccc(OCc2cccc(N)c2)c1 | inactive | Activity [1]: Active
Nc1nsc2nc3ccccc3cc12 | inactive | –
NC(C(=O)O)C(O)c1c[nH]cn1 (configuration not stated) | inactive | –
C1CN=C(C2=NCCCN2)NC1 | inactive | –
CC1(C)N=C(N)N=C(N)N1c1cc(C(F)(F)F)cc(C(F)(F)F)c1 | inactive | –
CC1(C)N=C(N)N=C(N)N1c1cccc(OCC#N)c1 | > 20% | inhibition [3]: Active; Activity [1]: Active; Activity [4]: Active
NC=C1C(=O)NC(=O)NC1=O | inactive | –
CN1CC(=O)N=C(N)N=C1N | inactive | –
N=C(NC1=NCCN1)C(=N)NC1=NCCN1 | inactive | –
Nc1n[nH]c2cc(O)[nH]c(=O)c12 | > 20% | –
Cc1cnc2c(c1)CCCC2C(N)=S (configuration not stated) | > 20% | –
CC1(C)N=C(N)N=C(N)N1c1cccc(CCCCc2cccc(N)c2)c1 | > 20% | Activity [1]: Active; Activity [4]: Active; Activity [5]: inactive; IC50 [6]: 5.7 mM
NC1=NS(=O)(=O)Nc2nn(-c3ccccc3)nc21 | inactive | –
CC(=O)c1ccc(/N=N/c2c(N)nc(N)nc2N)cc1 | > 20% | Activity [1]: Active
Cc1ccc(O)c(C2CC(=O)NC(N)=N2)c1 (configuration not stated) | inactive | Activity [1]: Active
C/C(=N\NC(=N)N)c1cnc(C)nc1C | inactive | –
NC1CCC(NC2CCC(N)CC2)CC1 (configuration not stated) | > 20% | Activity [1]: Active

Compound | Activity [2] | also measured
CC1(C)N=C(N)N=C(N)N1c1cccc(CO)c1 | inactive | –
Cn1c(N)nc2nc[nH]c2c1=O | inactive | –
NC[C@@H]1[C@@H](CN)[C@H]2C=C[C@@H]1CC2 | > 20% | –
N=C(NCCN)C(=N)NCCN | inactive | –
CN1C[C@@H]2[C@@H](N)N=C(N)N[C@@H]2C1(C)C | inactive | –
Cn1c(CCNC(=N)CSS(=O)(=O)O)nc2ccccc21 | inactive | –
Nc1nc(N)c2cnnn2n1 | inactive | –
CC1(C)N=C(N)N=C(N)N1c1cccc(/C=C/C=C/c2cccc([N+](=O)[O-])c2)c1 | > 20% | Activity [1]: Active; Activity [4]: Active; Activity [5]: inactive; IC50 [6]: 0.32 mM
Cc1nnc2c3nccnc3c(N)nn12 | inactive | –
N=C(NC1CCC(C2CCC(N)CC2)CC1)C(=N)NC1CCC(C2CCC(N)CC2)CC1 (configuration not stated) | > 20% | Activity [1]: Active
Nc1n[nH]c(=O)n2ncnc12 | inactive | –
NCCN1CCN=C1C1=NCCN1CCN | inactive | –
CC1(C)N=C(N)N=C(N)N1c1cccc(OCCOc2cccc(N)c2)c1 | inactive | Activity [1]: Active
CC(CC(=N)N)NC(=O)C1CCC(N)=N1 (configuration not stated) | inactive | –
Nc1nc(N)n(Cc2ccc3c(c2)OCO3)n1 | inactive | –
Cn1cnc(N)c2ncnc1-2 | inactive | –
Cc1ccc(C(/C=C/c2ccccc2)=N/NC(=N)N)cc1 | > 20% | Activity [1]: Active
